Published values pooled from the literature.
Lines come from different studies, so protocols differ.
Action: inhibitor
CDK7: Cyclin-dependent kinase 7 (CDK7, Homo sapiens, UniProt P50613)
CDK7 with cyclin H: Cyclin-dependent kinase 7, with cyclin H (CDK7, Homo sapiens, UniProt P50613)

Cn1cnc(Br)c1C1=CN(c2ncnc3[nH]cnc23)CCS1 — inhibition (CDK7; enzyme activity; radiometric; 50 nM): 21.6%
COC1=C(OC)C(=O)C(C/C=C(\C)CC/C=C(\C)CC/C=C(\C)CC/C=C(\C)CC/C=C(\C)CC/C=C(\C)CC/C=C(\C)CC/C=C(\C)CC/C=C(\C)CCC=C(C)C)=C(C)C1=O — inhibition (CDK7 with cyclin H; enzyme activity; ADP detection; 10 µM): 6.6%
Cc1ccc(Nc2nccc(N(C)c3ccc4c(C)n(C)nc4c3)n2)cc1S(N)(=O)=O — inhibition (CDK7 with cyclin H; enzyme activity; 10 µM): 34%
c1ccc(CNc2nc(N3CCOc4ccccc43)nc3c2CCCC3)cc1 — inhibition (CDK7; target engagement in cells; chemoproteomics; 20 mM): -1.7%
COc1c2c(cc3oc(-c4ccccc4)cc(=O)c13)OCO2 — inhibition (CDK7 with cyclin H; enzyme activity; ADP detection; 10 µM): 94.4%
C=CC(=O)Nc1cc(Nc2nccc(Nc3cc(Cl)c(F)cc3C(C)(C)O)n2)c(OC)cc1N1CC[C@@H](N(C)C)C1 — inhibition (CDK7 with cyclin H; enzyme activity; 1 µM): 14%
COc1cccc2c(NCc3ccccc3)nc(-n3c(N)nc4ccccc43)nc12 — inhibition (CDK7; target engagement in cells; chemoproteomics; 20 mM): 2.5%
COc1cc(-c2cc(-c3ccc(N4CCNCC4)cc3)cnc2C)cc(OC)c1OC — inhibition (CDK7; enzyme activity; 1 µM): 2%
O=C(O)c1cc(O)c(O)c(O)c1 — inhibition (CDK7 with cyclin H; enzyme activity; ADP detection; 10 µM): -3%
Cc1ccc(-n2nc(C(C)(C)C)cc2NC(=O)Nc2ccc(OCCN3CCOCC3)c3ccccc23)cc1 — inhibition (CDK7; enzyme activity; 10 µM): 17%
